Screening data deposited in PubChem BioAssay by several laboratories.
Shown is part of a subset that was picked to be rich in hits.
B2AR ag: human beta-2 adrenergic receptor agonism by FAP | P07550 | Am2.2-beta2AR cells, FAP receptor internalization, flow cytometry | response, % (no concentration beside the values) | AID 504454 | 0.43% of 340,000 active;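 active = response above a set limit, near 3 SD of response in nonfluorescent compounds, cut at about 42% in these data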
Target sequence (P07550 whole entry, looked up): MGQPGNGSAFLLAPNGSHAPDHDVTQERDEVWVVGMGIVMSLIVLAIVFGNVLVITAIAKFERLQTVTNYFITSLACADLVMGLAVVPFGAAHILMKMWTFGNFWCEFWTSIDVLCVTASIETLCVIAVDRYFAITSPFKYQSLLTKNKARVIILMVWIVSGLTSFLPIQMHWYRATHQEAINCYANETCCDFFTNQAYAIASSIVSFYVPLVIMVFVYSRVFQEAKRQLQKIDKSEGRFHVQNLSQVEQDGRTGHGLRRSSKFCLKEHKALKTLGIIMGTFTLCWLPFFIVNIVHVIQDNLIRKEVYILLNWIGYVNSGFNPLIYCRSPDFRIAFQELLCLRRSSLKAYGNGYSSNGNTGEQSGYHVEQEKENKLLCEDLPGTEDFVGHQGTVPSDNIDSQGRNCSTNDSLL
pCIP destab: p/CIP protein destabilization; decrease of EGFP signal, % at 10 µM; AID 1984; 0.01% of 290,000 active; F442A p/CIP-EGFP cells, EGFP fluorescence, 16 h; Q05BA5;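 active = EGFP signal decrease of at least 30% at 10 µM or well 3 SD below plate mean, unless failing retest; inactive = the rest, including hits failing retest or dose response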
Dynein cargo inh: blocks dynein driven cargo transport along microtubules | z-score, hits read low | 3617.4 mouse cells, GR-EGFP nuclear translocation imaging; test concentration mostly 20 µM; stimulated with dexamethasone, 1 µM; stronger effect = lower value | 0.47% of 220,000 active | AID 1381;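 active = plate z-score of nuclear minus cytoplasmic receptor signal below a set negative limit, without overly bright fluorescence or cell loss, cut at about -3.5 in these data, passing the limit was not always enough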;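 also: z-score of nuclear minus cytoplasmic ring GR-EGFP intensity difference per well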
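Buffer or medium: tetracycline-free induction medium containing charcoal-stripped FBS / Reagent: dexamethasone agonist, 1.0 µM final, for 30 min / Technique: automated 10x imaging of fixed Hoechst-stained cells / Times: induction 48 h, compound 1 h, agonist 30 min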
XBP1 UPR activ: activators of adaptive arm of unfolded protein response (XBP1); 0.33% of 330,000 active; activation, % at 20 µM; CHO-XBP1 luciferase reporter, IRE1-XBP1 UPR activation, luminescence; percent of tunicamycin response, DMSO as zero;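 active = versus positive control, 20 µM dose yields 30% or more activation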;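 also: 100% = tunicamycin at 10 µg/mL and 0% = DMSO only wells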
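Test system: CHO-XBP1 luciferase reporter cells | Buffer or medium: Serum-containing F12 medium, 10% FBS | Schedule: 6 h compound exposure at 37 °C, 5% CO2 | Detection: Steady-Glo luciferase glow luminescence, 10 min after reagent addition | Read-out basis: Activation, % of tunicamycin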
CHOP inh: inhibitors of CHOP induction in ER stress response; CHO-K1 CHOP-promoter luciferase, tunicamycin-induced, 15-18 h; inhibition, % at 10 µM; 3.8% of 220,000 active; AID 2732;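 active = compounds that reduced the stress-induced luciferase reporter signal by more than about 70% of percent inhibition, limit read from the data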;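 also: 0% = tunicamycin plus vehicle and 100% = wells without tunicamycin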
CHOP UPR activ: apoptotic UPR (CHOP) activation | 0.34% of 330,000 active | CHO-CHOP luciferase reporter, luminescence; percent of tunicamycin response over DMSO baseline | AID 449763 | activation, % at 10 µM;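 active = at 10 µM dose, activation of 40% or more, normalized to positive control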;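 also: 100% = tunicamycin at 10 µg/mL and 0% = DMSO alone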
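System: CHO-CHOP luciferase reporter cell line; amount: 500 cells/well; buffer or medium: F12 medium containing 10% fetal bovine serum; incubation: 6 h compound exposure at 37 °C after overnight seeding; measured by: luciferase luminescence after 10 min with Steady-Glo reagent; evaluation: % reporter activation, DMSO baseline versus tunicamycin full activation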
The depositor's hits bear a star.

What do the screens show for `CCOC(=O)N1CCN(C(=O)CSCC(=O)Nc2nc(-c3ccc(-c4ccccc4)cc3)cs2)CC1`?
B2AR ag: 31; pCIP destab: -11; Dynein cargo inh: 0.1; XBP1 UPR activ: 6; CHOP inh: 85*; CHOP UPR activ: 10

Results for O=C(CC1SC(=NC2CCCCC2)NC1=O)Nc1ccccc1 (stereo unspecified) ?
B2AR ag: -7; pCIP destab: -39; Dynein cargo inh: -0.6; XBP1 UPR activ: -2; CHOP inh: 29; CHOP UPR activ: 2

How did Oc1cccc(/C=N/Nc2ncnc3c2ncn3Cc2ccccc2)c1 do in these assays?
B2AR ag: 0; pCIP destab: 1; Dynein cargo inh: 1.1; XBP1 UPR activ: 3; CHOP inh: -34; CHOP UPR activ: 2

What do the screens show for `CC(C)(C)OC(=O)NCCc1nnc(SCc2ccccc2Cl)o1`?
B2AR ag: 12; pCIP destab: -9; Dynein cargo inh: -1; XBP1 UPR activ: -1; CHOP inh: 61; CHOP UPR activ: 2

How did CCOC(=O)C1CCCN(C(=O)c2ccc(Cl)cc2)C1 (stereo unspecified) do in these assays?
B2AR ag: 8; pCIP destab: -16; Dynein cargo inh: -0.51; XBP1 UPR activ: -1; CHOP inh: 19; CHOP UPR activ: 2

How did O=c1nc(Nc2ccccc2)oc2ccccc12 do in these assays?
B2AR ag: -7; pCIP destab: -3; Dynein cargo inh: -0.94; XBP1 UPR activ: 1; CHOP inh: -23; CHOP UPR activ: 1

What do the screens show for `CCOc1nc(Nc2ccc(OC)c(Cl)c2)nc(N2CCN(c3ccc(OC)cc3)CC2)n1`?
B2AR ag: 6; pCIP destab: -4; Dynein cargo inh: -0.42; XBP1 UPR activ: -5; CHOP inh: 74*; CHOP UPR activ: 1

Results for Cc1c(NC(=O)c2n[nH]c(=O)c3ccccc23)c(=O)n(-c2ccccc2)n1C ?
B2AR ag: 4; pCIP destab: -8; Dynein cargo inh: -1.5; XBP1 UPR activ: 3; CHOP inh: 36; CHOP UPR activ: -2

Results for Cc1cc(C)c2cc(CN(Cc3ccc4c(c3)OCO4)Cc3nnnn3Cc3ccco3)c(=O)[nH]c2c1 ?
B2AR ag: -2; pCIP destab: -2; Dynein cargo inh: -1.7; XBP1 UPR activ: 10; CHOP inh: 71*; CHOP UPR activ: -4

How did O=C(NCCC1=CCCCC1)C(=O)NCC(c1ccco1)N1CCN(c2ccccc2)CC1 (stereo unspecified) do in these assays?
B2AR ag: 4; pCIP destab: -6; Dynein cargo inh: -0.57; XBP1 UPR activ: 17; CHOP inh: 94*; CHOP UPR activ: 3

Results for COc1ccc2oc(=Nc3ccccc3)c(-c3nc4ccccc4[nH]3)cc2c1 ?
B2AR ag: -14; pCIP destab: 3; Dynein cargo inh: 0.37; XBP1 UPR activ: 17; CHOP inh: 86*; CHOP UPR activ: 17

What do the screens show for `CSC1=N/C(=C\c2cccc(F)c2)C(=O)S1`?
B2AR ag: 4; pCIP destab: 10; Dynein cargo inh: -0.92; XBP1 UPR activ: 0; CHOP inh: 47; CHOP UPR activ: -1

What do the screens show for `NCc1cc2c3c(c1)CCCN3CCC2`?
B2AR ag: -4; pCIP destab: -5; XBP1 UPR activ: -2; CHOP UPR activ: 2

Results for CC(=O)c1sc(NC(=O)C(C)Oc2ccc3c(C)cc(=O)oc3c2)nc1C (stereo unspecified) ?
B2AR ag: -12; pCIP destab: -6; XBP1 UPR activ: -3; CHOP UPR activ: 0

Results for O=C(Cc1ccc(F)cc1)NCCS(=O)(=O)N1CCN(c2cccc(Cl)c2)CC1 ?
B2AR ag: 2; XBP1 UPR activ: -3; CHOP UPR activ: 0

Results for Cc1cc(C)c(C#N)c(SCC(=O)OC2CCCCC2)n1 ?
B2AR ag: 2; pCIP destab: -4; Dynein cargo inh: -0.38; XBP1 UPR activ: 0; CHOP inh: 77*; CHOP UPR activ: 0

Results for Cc1cccn2c(=O)c3cc(C(=O)NCCCN4CCCC4=O)n(C)c3nc12 ?
B2AR ag: 5; pCIP destab: -32; Dynein cargo inh: -0.5; XBP1 UPR activ: 4; CHOP inh: -15; CHOP UPR activ: -2

How did C/C(=N\NC(=S)NCc1ccccc1)c1ccc(Cl)s1 do in these assays?
B2AR ag: 0; pCIP destab: -1; Dynein cargo inh: 0.41; XBP1 UPR activ: 2; CHOP inh: 37; CHOP UPR activ: -1

What do the screens show for `CCCCCc1c(C)nc(N2CCc3ccccc32)[nH]c1=O`?
B2AR ag: -3; pCIP destab: -23; Dynein cargo inh: 0.44; CHOP inh: 73*

What do the screens show for `CC(C)C(c1nnnn1Cc1ccccc1)N1CCc2ccccc2C1` (stereo unspecified)?
B2AR ag: 6; pCIP destab: -17; Dynein cargo inh: 1; XBP1 UPR activ: -2; CHOP inh: 76*; CHOP UPR activ: -1

What do the screens show for `Cc1nnc(-c2cccc(Br)c2)c2cn(-c3cccc(Br)c3)nc12`?
B2AR ag: -5; pCIP destab: -9; Dynein cargo inh: -2.2; XBP1 UPR activ: 1; CHOP inh: 75*; CHOP UPR activ: 1

How did COc1cc(/C=N/Nc2ccc(Cl)c(C(=O)O)c2)ccc1OCC(=O)N1C(C)CCCC1C (stereo unspecified) do in these assays?
B2AR ag: 0; pCIP destab: -5; Dynein cargo inh: -1; XBP1 UPR activ: -2; CHOP inh: -26; CHOP UPR activ: 6

What do the screens show for `O=C(CCc1nnc(CCCCc2ccccc2)o1)NCCN1CCOC1=O`?
B2AR ag: -10; pCIP destab: -5; Dynein cargo inh: -1.1; XBP1 UPR activ: 7; CHOP inh: 4; CHOP UPR activ: 3

Results for Oc1ccc(F)c2cccnc12 ?
B2AR ag: 18; pCIP destab: -7; Dynein cargo inh: -0.47; XBP1 UPR activ: 6; CHOP inh: 72*; CHOP UPR activ: 5

How did Cc1nn(CC(=O)Nc2sc3c(c2C#N)CCC(C(C)(C)C)C3)c(C)c1[N+](=O)[O-] (stereo unspecified) do in these assays?
B2AR ag: 10; pCIP destab: -2; Dynein cargo inh: 0.14; XBP1 UPR activ: 0; CHOP inh: 89*; CHOP UPR activ: -1

How did COc1cccc(CC(=O)n2nc(N)c3cc4ccc(OC)cc4nc32)c1 do in these assays?
B2AR ag: -2; pCIP destab: -8; Dynein cargo inh: -0.79; XBP1 UPR activ: 0; CHOP inh: 95*; CHOP UPR activ: 1

Results for Cc1cc(OC(C)C)nc(-c2ccccc2O)n1 ?
B2AR ag: 2; pCIP destab: 2; Dynein cargo inh: 2.3; XBP1 UPR activ: 0; CHOP inh: 64; CHOP UPR activ: 0

How did COc1cc(/C=N/N=C2\CC3CCC2(C)C3(C)C)ccc1O (stereo unspecified) do in these assays?
B2AR ag: 5; pCIP destab: -20; Dynein cargo inh: -1.1; XBP1 UPR activ: -1; CHOP inh: 77*; CHOP UPR activ: 1
